Results from ChEMBL document CHEMBL1129626, “Cyclic HIV protease inhibitors: synthesis, conformational analysis, P2/P2' structure-activity relationship, and molecular recognition of cyclic ureas” (J Med Chem, 1996).

What was measured:
[1] = test system: Human immunodeficiency virus 1; assay: Inhibition of viral infection in HIV-1 (RF)-infected MT-2 cells with an oligonucleotide-based sandwich hybridization assay.; assay type: functional, MT2
Method in brief: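 Uninfected MT-2 cells were preincubated for 30 min with serial dilutions of compound, then infected with HIV-1 RF and cultured for 3 days at 37 °C, 5% CO2. Lysates were assayed for viral RNA by microtiter oligonucleotide sandwich hybridization.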

[2] = (§1) Bioavailability as maximal plasma concentration in rats; assay type: ADME, organism-based; conditions: rat
Method in brief: (§2)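 Rats (n = 4/group) were given an oral dose of 10 mg/kg in a propylene glycol / poly(ethylene glycol) 400 / water formulation. Cmax is the observed peak plasma concentration after the oral dose. F% is AUC(po)/AUC, with AUC taken from time zero to infinity and normalized for dose.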

[3] = as §1; assay type: ADME, organism-based; conditions: rat; method in brief: as §2; remark: listed apart in the source
[4] = Bioavailability as maximal plasma concentration in dogs; assay type: ADME, organism-based, Canis lupus familiaris; conditions: dog
Method in brief: (§3)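 Dogs received an oral dose of 10 mg/kg. Cmax is the observed peak plasma concentration after the oral dose. Oral bioavailability is the dose-normalized ratio AUC(po)/AUC, with the plasma concentration–time area taken from zero to infinity.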

[5] = target: Human immunodeficiency virus type 1 protease (Human immunodeficiency virus 1, UniProt Q72874); assay: Inhibitory activity against HIV-1 protease
Method in brief: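 HIV-1 protease Ki from cleavage of a fluorescent peptide substrate, products resolved by HPLC. Inhibitor was tested at four concentrations spanning 0.1–10 000 nM, the range chosen per inhibitor.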

[6] = Bioavailability in rat; assay type: ADME, organism-based; conditions: in vivo; method in brief: as §2
[7] = Bioavailability in dog; assay type: ADME, organism-based, Canis lupus familiaris; conditions: in vivo; method in brief: as §3
[8] = Human immunodeficiency virus 1, MT2

Row | Structure (SMILES) | IC90 [1, 8] | Cmax [2] | Cmax [3] | Cmax [4] | Ki [5] | bioavailability [6] | bioavailability [7] | IC90 [1]
1 | O=C1N(Cc2cccc(O)c2)[C@H](Cc2ccccc2)[C@H](O)[C@@H](O)[C@@H](Cc2ccccc2)N1Cc1ccc2ccccc2c1 | 145 nM | 960 nM | 960 nM | 2700 nM | 0.33 nM |  |  | 
2 | O=C1N(Cc2cccc(Cl)c2)[C@H](Cc2ccccc2)[C@H](O)[C@@H](O)[C@@H](Cc2ccccc2)N1Cc1cccc(Cl)c1 | 1300 nM | 300 nM |  |  | 0.89 nM |  |  | 
3 | CC(C)=CCN1C(=O)N(CC=C(C)C)[C@H](Cc2ccccc2)[C@H](O)[C@@H](O)[C@H]1Cc1ccccc1 | 870 nM | < 400 nM |  |  |  |  |  | 
4 | O=C1N(Cc2ccccc2)[C@H](Cc2ccccc2)[C@H](O)[C@@H](O)[C@@H](Cc2ccccc2)N1Cc1ccccc1 | 830 nM | 1300 nM |  |  | 3 nM |  |  | 
5 | O=C1N(Cc2cccc(CO)c2)[C@H](Cc2ccccc2)[C@H](O)[C@@H](O)[C@@H](Cc2ccccc2)N1Cc1cccc(CO)c1 | 38 nM | 830 nM |  |  | 0.14 nM | 18% |  | 
6 | O=C1N(Cc2ccc(F)cc2)[C@H](Cc2ccccc2)[C@H](O)[C@@H](O)[C@@H](Cc2ccccc2)N1Cc1ccc(F)cc1 | 600 nM | 1600 nM |  |  | 1.4 nM |  |  | 
7 | O=C1N(CC2CCCC2)[C@H](Cc2ccccc2)[C@H](O)[C@@H](O)[C@@H](Cc2ccccc2)N1CC1CCCC1 | 1700 nM | 200 nM |  |  | 4.3 nM |  |  | 
8 | C=CCN1C(=O)N(CC=C)[C@H](Cc2ccccc2)[C@H](O)[C@@H](O)[C@H]1Cc1ccccc1 | 4700 nM | 2700 nM |  |  | 5.2 nM | 49% |  | 
9 | O=C1N(Cc2cccc(O)c2)[C@H](Cc2ccccc2)[C@H](O)[C@@H](O)[C@@H](Cc2ccccc2)N1Cc1cccc(O)c1 | 54 nM | 810 nM |  | 2000 nM | 0.12 nM | 30% | 16% | 
10 | CC(C)CCCCCN1C(=O)N(CCCCCC(C)C)[C@H](Cc2ccccc2)[C@H](O)[C@@H](O)[C@H]1Cc1ccccc1 | > 18000 nM |  |  |  | 110 nM |  |  | 
11 | O=C1N(Cc2cccnc2)[C@H](Cc2ccccc2)[C@H](O)[C@@H](O)[C@@H](Cc2ccccc2)N1Cc1ccc2ccccc2c1 | 720 nM |  |  |  | 5.2 nM |  |  | 
12 | O=C1N(Cc2ccc(CO)cc2)[C@H](Cc2ccccc2)[C@H](O)[C@@H](O)[C@@H](Cc2ccccc2)N1Cc1ccc(CO)cc1 [DMP-323] |  | 780 nM |  | 2800 nM |  | 27% | 37% | 57 nM
13 | O=C1N(Cc2ccc(O)cc2)[C@H](Cc2ccccc2)[C@H](O)[C@@H](O)[C@@H](Cc2ccccc2)N1Cc1ccc(O)cc1 | 32 nM | 390 nM |  |  | 0.12 nM | 22% |  | 
14 | O=C1N(CC2CC2)[C@H](Cc2ccccc2)[C@H](O)[C@@H](O)[C@@H](Cc2ccccc2)N1CC1CC1 | 1800 nM | 4300 nM |  | 9200 nM |  | 100% | 48% | 
15 | O=C1N(Cc2cccc(I)c2)[C@H](Cc2ccccc2)[C@H](O)[C@@H](O)[C@@H](Cc2ccccc2)N1Cc1cccc(I)c1 | 3000 nM |  |  |  | 0.42 nM |  |  | 
16 | O=C1N(Cc2ccc(F)cc2)[C@H](Cc2ccccc2)[C@H](O)[C@@H](O)[C@@H](Cc2ccccc2)N1Cc1ccc2ccccc2c1 | 1100 nM |  |  |  | 3.6 nM |  |  | 
17 | O=C1N(Cc2ccc(Cl)cc2)[C@H](Cc2ccccc2)[C@H](O)[C@@H](O)[C@@H](Cc2ccccc2)N1Cc1ccc(Cl)cc1 | 4500 nM |  |  |  | 5.2 nM |  |  | 
18 | O=C1N(Cc2ccccc2)[C@H](Cc2ccccc2)[C@H](O)[C@@H](O)[C@@H](Cc2ccccc2)N1Cc1ccc2ccccc2c1 | 7500 nM |  |  |  | 2.3 nM |  |  | 
